Assay outcomes (PubChem)
PG9 Ab binder = small molecules binding HIV-1 gp120 antibody PG9 | TR-FRET gp120-PG9 antibody binding | inhibition, % at 6.7 µM | hit rate 0.43% among 360,000 | AID 624416; in the data active = inhibition above about 8.5%
NR2E3 ag-1 = agonists of human nuclear receptor NR2E3 | Q9Y5X4 | GST-NR2E3/biotin-RetCOR TR-FRET, 1536-well | inhibition of corepressor binding, % at 4.78 µM | hit rate 0.12% among 320,000 | AID 2300;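 active = percent inhibition above the cutoff of mean plus 3 SD of all tested compounds, set per screening campaign, cut at about 20% in these data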;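 also: 0% = DMSO wells and 100% = biotin wells as full block of FRET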
Target sequence (Q9Y5X4 whole entry, looked up): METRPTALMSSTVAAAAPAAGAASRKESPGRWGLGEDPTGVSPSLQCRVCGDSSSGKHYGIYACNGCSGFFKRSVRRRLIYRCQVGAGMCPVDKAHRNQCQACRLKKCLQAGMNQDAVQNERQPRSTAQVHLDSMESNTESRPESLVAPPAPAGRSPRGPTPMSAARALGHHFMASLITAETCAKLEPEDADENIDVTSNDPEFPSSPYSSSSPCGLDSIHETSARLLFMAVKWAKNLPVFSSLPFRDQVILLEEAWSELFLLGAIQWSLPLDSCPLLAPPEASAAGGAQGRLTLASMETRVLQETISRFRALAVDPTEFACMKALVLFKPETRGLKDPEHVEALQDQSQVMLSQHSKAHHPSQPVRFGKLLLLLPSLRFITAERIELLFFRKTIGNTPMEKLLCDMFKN
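System: GST-tagged NR2E3 plus biotinylated RetCOR corepressor; Amount: 1.35 nM GST-tagged NR2E3 final; Dosing: single nominal compound dose of 4.8 µM; Schedule: 5 h incubation at 4 °C; Technique: TR-FRET with europium anti-GST and streptavidin-D2, 340 nm excitation; Controls: biotin wells as high control, 0.6% DMSO wells as low control.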
NR1D1 modulator = Rev-erb alpha (human) modulation. hit rate 0.79% among 370,000. activity, % at 10 µM. Rev-erbα–FITC-DNA binding, fluorescence polarization, 90 min;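 active = activity above about 14%, limit read from the data; passing the limit was not always enough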;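 also: 0% = DMSO wells with 35 nM protein and 100% = DMSO wells with 750 nM protein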
NR2E3 ag-2 = human photoreceptor-specific nuclear receptor agonism. CHO-S Gal4-NCOR/VP16-NR2E3 two-hybrid, luciferase. hit rate 0.35% among 360,000. inhibition of corepressor binding, % at 3.98 µM. AID 602229;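 active = inhibition above the mean of all tested compounds plus 3 SD, cut at about 70% in these data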;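 also: 0% = DMSO with NR2E3 transfected cells and 100% = cells lacking NR2E3 construct; higher means lower luciferase signal from less NR2E3 corepressor binding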
NR1D1 mod conf = Rev-erb alpha (human) modulation, hit confirmation; shares compounds with NR1D1 modulator; Rev-erb alpha FITC-DNA binding, fluorescence polarization, 90 min; activation, % at 25 µM; hit rate 61% among 3,000; AID 1259319;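 active = activation at or above a set limit, or at least 3 SD above the negative control mean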;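 also: 0% = 35 nM protein with DMSO and 100% = 750 nM protein high control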
RORg counter = counter-screen for Rev-erb alpha modulators: RORgamma DNA binding; purified RORgamma protein-FITC-DNA binding, fluorescence polarization; AID 1259320; hit rate 8% among 910; IC50, µM; shares compounds with NR1D1 modulator;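 active = Compounds whose fitted half-maximal concentration for disrupting protein-DNA binding is below 10 micromolar; the record names Rev-erb in its text, so the target is in doubt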
An asterisk follows results filed as active; . = no result shown. This is a sample that favours compounds with a hit; in the whole collection about 1.4% have one here.

SMILES	PG9 Ab binder	NR2E3 ag-1	NR1D1 modulator	NR2E3 ag-2	NR1D1 mod conf	others
O=C(CSc1nnc(-c2ccco2)n1Cc1ccco1)c1ccc([N+](=O)[O-])cc1	.	.	-4.1	.	.
COc1ccc(-c2oc3c(c2C#CCCCCO)C(OCCO)CC3)cc1 (stereo not drawn)	-0.6	.	5.2	-3.3	.
Cc1ccc2nc(-c3ccc(NC(=O)CSc4nnc(Cc5cccs5)n4C)cc3)sc2c1	.	.	43.4*	.	24.8*
CCOc1cccc2sc(NC(=O)c3ccc(Br)s3)nc12	-0.2	2.5	29.6*	-30.3	33.4*	RORg counter=>40
Cc1cc(NC(=O)c2ccc3sc([C@@H]4O[C@H](CO)[C@H](O)[C@H](O)[C@H]4O)nc3c2)n(C)n1	0.3	.	4.2	-43.9	.
O=C(Nc1ccnn1C1CCN(Cc2ccn[nH]2)CC1)c1ccccc1	-1.0	0.7	15.6*	20.0	-5.0
O=C1c2cccc(O)c2C(=O)c2c(O)cccc21	.	2.0	-7.5	.	.
Cc1nn(C)c(C)c1NC(=O)CSc1nc(-c2ccccc2F)nc2c1cnn2-c1ccccc1	-0.8	.	41.7*	-22.2	62.5*	RORg counter=>40
N#Cc1c(N)oc(-c2cccs2)c1-c1cccs1	3.0	4.6	24.3*	-20.0	33.8*
Cc1c(-c2ccc(F)cc2)nc(N)c(C#N)c1-c1cccs1	-0.3	6.5	78.0*	-8.1	52.7*	RORg counter=3.21*
COc1ccc(Cn2c(=O)[nH]c3cc(C(=O)NCCCOC(C)C)ccc3c2=O)cc1	-0.2	-3.7	8.7	-12.5	.
CC1(C)C2CCC1(C)C(O)C2 (stereo not drawn)	.	.	0.1	.	.
CC(=O)Nc1sc(C)c(C)c1C(=O)OCC(=O)N(Cc1ccccc1)C(C)C	-2.1	2.3	41.9*	10.9	31.7*	RORg counter=>40
CCN1C(=O)CS/C1=N\S(=O)(=O)c1ccc(Cl)cc1	-0.7	1.8	-1.4	9.5	.
N#Cc1nc(-c2ccccc2Cl)oc1N1CCN(C(=O)c2ccco2)CC1	1.9	4.8	25.1*	0.7	3.0
CC(=O)C1(C(=O)NCc2ccccc2)CC(c2ccccn2)=NO1 (stereo not drawn)	.	.	0.8	.	.
CCOc1cc(C=O)c(Br)cc1OC1CCCC1	2.8	14.6	21.7*	11.6	11.5
CCOc1cc(N2CCOCC2)c(OCC)cc1NC(=O)c1[nH]c(C)c(C(C)=O)c1C	-1.1	1.7	-8.3	-4.7	.
Clc1ccc(Oc2ncnc3oc(-c4ccccc4)cc23)cc1	1.5	0.1	37.4*	8.1	18.3*
CCC1(c2ccc(F)cc2)NC(=O)N(CC(=O)Nc2ccc(-c3nc4ccc(C)cc4s3)cc2)C1=O (stereo not drawn)	3.0	-1.8	41.1*	-131.7	10.6
CC1ON=C(c2cccc3ccccc23)N(C)C1=O (stereo not drawn)	-0.6	.	-6.0	3.3	.
CC(=O)CC[C@H]1CC[C@]2(CCCN(C(=O)c3ccno3)C2)O1	.	.	2.4	.	.
COC(=O)c1ccccc1NC(=O)c1cn(-c2ccc(C)c(C)c2)c(=O)c2ccccc12	4.3	1.9	42.1*	7.1	48.4*	RORg counter=>40
O=[N+]([O-])c1ccc(S(=O)(=O)Nc2ccncc2)cc1	-2.8	-2.9	6.4	-20.2	.
O=S(=O)(Nc1ccccc1)c1ccc(-c2cnc(C3CC3)o2)cc1	0.1	1.2	-0.5	15.9	.
SMILES	PG9 Ab binder	NR2E3 ag-1	NR1D1 modulator	NR2E3 ag-2	NR1D1 mod conf	others
CCOc1ccccc1N=Cc1c(O)c2ccccc2oc1=O	2.1	-1.7	36.5*	-32.4	10.4
CCCCNc1c(-c2ccc(SC3CCCCC3)c(OC)c2)nc2ccc(Cl)cn12	-2.4	1.8	19.6*	-16.6	8.8
CNC[C@H](O)[C@@H](O)[C@H](O)[C@H](O)CO	.	.	-5.2	.	.
Cc1nn(C)c(C)c1NC(=O)CSc1nc(-c2ccccc2Cl)nc2c1cnn2-c1ccccc1	2.9	-5.8	102.2*	-21.2	91.9*	RORg counter=6.77*
Cc1ccc(C(=O)NNCC(=O)Nc2ccc(Cl)cc2F)cc1	-0.1	.	18.2*	3.3	1.2
COCC(=O)Nc1c(C(=O)Nc2ccccc2OC)oc2ccccc12	1.1	1.4	23.3	2.2	.
